Source: ChEMBL document CHEMBL2086296, “Synthesis of novel quinoline-2-one based chalcones of potential anti-tumor activity” (Eur J Med Chem, 2012)

Legend:
HOP-62 = experiment: Cytotoxicity against human HOP62 cells after 24 hrs by SRB assay; format: functional; settings: HOP-62, 24 h
In short: (§1)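 NCI 60-line screen. Cells in RPMI 1640 with 5% FBS and 2 mM L-glutamine, seeded at 5,000–40,000 cells/well by doubling time, then incubated 24 h at 37 °C, 5% CO2 before dosing. Time-zero plates fixed with TCA at drug addition. DMSO stocks diluted in medium with gentamicin to five concentrations, […]. Protein read by SRB staining. GI50, TGI and LC50 derived relative to control and time-zero.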

NCI-H226 [1] = experiment: (§2) Cytotoxicity against human NCI-H226 cells after 24 hrs by SRB assay; format: functional; settings: NCI-H226, 24 h; in short: as §1
NCI-H522 = experiment: Cytotoxicity against human NCI-H522 cells after 24 hrs by SRB assay; format: functional; settings: NCI-H522, 24 h; in short: as §1
A549 = experiment: Cytotoxicity against human A549 cells after 24 hrs by SRB assay; format: functional; settings: A549, 24 h; in short: as §1
COLO 205 [2] = experiment: (§3) Cytotoxicity against human COLO205 cells after 24 hrs by SRB assay; format: functional; settings: COLO 205, 24 h; in short: as §1
HCT-15 [3] = experiment: (§4) Cytotoxicity against human HCT15 cells after 24 hrs by SRB assay; format: functional; settings: HCT-15, 24 h; in short: as §1
HCC 2998 = experiment: Cytotoxicity against human HCC2998 cells after 24 hrs by SRB assay; format: functional; settings: HCC 2998, 24 h; in short: as §1
SK-MEL-28 [4] = experiment: (§5) Cytotoxicity against human SK-MEL-28 cells after 24 hrs by SRB assay; format: functional; settings: SK-MEL-28, 24 h; in short: as §1
CAKI-1 = experiment: Cytotoxicity against human CAKI-1 cells after 24 hrs by SRB assay; format: functional; settings: CAKI-1, 24 h; in short: as §1
TK-10 [5] = experiment: (§6) Cytotoxicity against human TK10 cells after 24 hrs by SRB assay; format: functional; settings: TK-10, 24 h
In short: (§7)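 NCI 60-cell screen. Cells are grown in RPMI 1640 with 5% FBS and 2 mM L-glutamine and seeded at 5,000–40,000 cells/well according to doubling time. They are preincubated 24 h at 37 °C in 5% CO2, and Tz plates are TCA-fixed at drug addition. Drug stock is in DMSO, diluted in medium with gentamicin, and tested at five concentrations (100, 10, 1.0, 0.1, […]). Protein is read by SRB staining. GI50, TGI and LC50 are derived relative to time-zero and control wells.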

786-0 = experiment: Cytotoxicity against human 786-0 cells after 24 hrs by SRB assay; format: functional; settings: 786-0, 24 h; in short: as §1
DU-145 = experiment: Cytotoxicity against human DU145 cells after 24 hrs by SRB assay; format: functional; settings: DU-145, 24 h; in short: as §1
MCF7 = experiment: Cytotoxicity against human MCF7 cells after 24 hrs by SRB assay; format: functional; settings: MCF7, 24 h; in short: as §1
T47D = experiment: Cytotoxicity against human T47D cells after 24 hrs by SRB assay; format: functional; in short: as §7
RPMI-8226 = experiment: Cytotoxicity against human RPMI8226 cells after 24 hrs by SRB assay; format: cell-based; settings: rpmi-8226, 24 h
In short: (§8)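 NCI 60-cell screen. Cells grown in RPMI 1640 with 5% FBS and 2 mM L-glutamine, seeded at 5,000–40,000 cells/well, preincubated 24 h at 37 °C in 5% CO2. Drug stock in DMSO, diluted in medium with gentamicin; five final concentrations, 100, 10, 1.0, 0.1 and […]. Time-zero plates were TCA-fixed. Protein read by SRB staining; GI50, TGI and LC50 taken relative to time-zero.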

NCI-H226 [6] = experiment: as §2; format: cell-based; settings: nci-h226, 24 h; in short: as §8
NCI-H460 = experiment: Cytotoxicity against human NCI-H460 cells after 24 hrs by SRB assay; format: cell-based; settings: nci-h460, 24 h; in short: as §8
COLO 205 [7] = experiment: as §3; format: cell-based; settings: colo 205, 24 h; in short: as §8
HCT-15 [8] = experiment: as §4; format: cell-based; settings: hct-15, 24 h; in short: as §8
KM12 = experiment: Cytotoxicity against human KM12 cells after 24 hrs by SRB assay; format: cell-based; settings: km12, 24 h; in short: as §8
SF-295 = experiment: Cytotoxicity against human SF295 cells after 24 hrs by SRB assay; format: cell-based; settings: sf-295, 24 h; in short: as §8
U-251 = experiment: Cytotoxicity against human U251 cells after 24 hrs by SRB assay; format: cell-based; settings: u-251, 24 h
In short: (§9)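 NCI 60-cell-line screen: cells grown in RPMI 1640 with 5% FBS and 2 mM L-glutamine, seeded at 5,000–40,000 cells/well by doubling time, and preincubated 24 h at 37 °C in 5% CO2. Time-zero plates were TCA-fixed. DMSO stocks were diluted in medium with gentamicin to five concentrations (100, 10, 1.0, 0.1, […]). Protein was read by SRB, and GI50, TGI and LC50 were derived against time-zero.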

SNB-19 = experiment: Cytotoxicity against human SNB19 cells after 24 hrs by SRB assay; format: cell-based; settings: snb-19, 24 h; in short: as §9
HL-60 = experiment: Cytotoxicity against human HL60 cells after 24 hrs by SRB assay; format: functional; settings: HL-60, 24 h; in short: as §1
M14 = experiment: Cytotoxicity against human M14 cells after 24 hrs by SRB assay; format: cell-based; settings: m14, 24 h; in short: as §8
SK-MEL-28 [9] = experiment: as §5; format: cell-based; settings: sk-mel-28, 24 h; in short: as §8
NCI/ADR-RES = experiment: Cytotoxicity against human NCI/ADR-RES cells after 24 hrs by SRB assay; format: cell-based; in short: as §8
OVCAR-8 = experiment: Cytotoxicity against human OVCAR8 cells after 24 hrs by SRB assay; format: cell-based; settings: ovcar-8, 24 h; in short: as §8
OVCAR-5 = experiment: Cytotoxicity against human OVCAR5 cells after 24 hrs by SRB assay; format: cell-based; settings: ovcar-5, 24 h; in short: as §8
SK-OV-3 = experiment: Cytotoxicity against human SKOV3 cells after 24 hrs by SRB assay; format: cell-based; settings: sk-ov-3, 24 h; in short: as §9
TK-10 [10] = experiment: as §6; format: cell-based; settings: tk-10, 24 h; in short: as §9
MDA-MB-231 = experiment: Cytotoxicity against human MDA-MB-231 cells after 24 hrs by SRB assay; format: cell-based; settings: mda-mb-231, 24 h; in short: as §8
BT-549 = experiment: Cytotoxicity against human BT549 cells after 24 hrs by SRB assay; format: cell-based; settings: bt-549, 24 h; in short: as §8

Molecule `COc1ccc(C(=O)/C=C/c2cc3ccccc3[nH]c2=O)cc1` has a GI50 (HOP-62) of 3.68 µM, a TGI (HOP-62) of 11.6 µM and a GI50 (NCI-H226 [1]) of 5.57 µM. It also gave a TGI (NCI-H226 [1]) greater than 100 µM, a GI50 (NCI-H522) of 2.12 µM and a TGI (NCI-H522) of 6.13 µM. For the same molecule, the GI50 (A549) was 3.21 µM, the TGI (A549) was greater than 100 µM and the GI50 (COLO 205 [2]) was 3.66 µM. The TGI (COLO 205 [2]) was 13.4 µM, the GI50 (HCT-15 [3]) was 3.18 µM and the TGI (HCT-15 [3]) was 21.1 µM. For the same molecule, the GI50 (HCC 2998) was 2.5 µM, the TGI (HCC 2998) was 6.49 µM and the GI50 (SK-MEL-28 [4]) was 7.59 µM. It also gave a TGI (SK-MEL-28 [4]) of 30.6 µM, a GI50 (CAKI-1) of 1.78 µM and a TGI (CAKI-1) of 3.51 µM. It also gave a GI50 (TK-10 [5]) of 3.54 µM, a TGI (TK-10 [5]) of 55.8 µM and a GI50 (786-0) of 3.52 µM. For the same molecule, the TGI (786-0) was greater than 100 µM, the GI50 (DU-145) was 3.14 µM and the TGI (DU-145) was 11.2 µM. For the same molecule, the GI50 (MCF7) was 2.86 µM, the TGI (MCF7) was 88.7 µM and the GI50 (T47D) was 3.55 µM. For the same molecule, the TGI (T47D) was greater than 100 µM, the LC50 (RPMI-8226) was greater than 100 µM and the LC50 (NCI-H226 [6]) was greater than 100 µM. For the same molecule, the LC50 (NCI-H460) was 66.8 µM, the LC50 (COLO 205 [7]) was 77.6 µM and the LC50 (HCT-15 [8]) was greater than 100 µM. For the same molecule, the LC50 (KM12) was 26.9 µM, the LC50 (SF-295) was 80.8 µM and the LC50 (U-251) was greater than 100 µM. The LC50 (SNB-19) was 75.8 µM, the GI50 (HL-60) was 3.36 µM and the TGI (HL-60) was greater than 100 µM. The LC50 (M14) was greater than 100 µM, the LC50 (SK-MEL-28 [9]) was greater than 100 µM and the LC50 (NCI/ADR-RES) was greater than 100 µM. For the same molecule, the LC50 (OVCAR-8) was greater than 100 µM, the LC50 (OVCAR-5) was greater than 100 µM and the LC50 (SK-OV-3) was greater than 100 µM. For the same molecule, the LC50 (TK-10 [10]) was greater than 100 µM, the LC50 (MDA-MB-231) was greater than 100 µM and the LC50 (BT-549) was 46.3 µM.
